Data from ChEMBL document CHEMBL2046401, “Detailed structure-activity relationship of indolecarboxamides as H4 receptor ligands” (Eur J Med Chem, 2012).
Values after ≈ are worked out from the molar mass of the structure shown.

Experiments:
Histamine H4 receptor = Histamine H4 receptor (Homo sapiens, UniProt Q9H3N8); assay: Displacement of [3H]histamine from human histamine H4 receptor expressed in HEK cells; assay type: cell-based, HEK293
[1] = Solubility of the compound at pH 6.8; assay type: physicochemical; conditions: buffer
In short: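 Solubility determined by the DMSO solution precipitation method.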

[2] = Half life in human liver microsomes; assay type: ADME, Microsome
[3] = Half life in mouse liver microsomes; assay type: ADME, Microsome

Row | Ki (Histamine H4 receptor) | Structure (SMILES) | further results
1 | 6.31 nM | CN1CCN(C(=O)c2cc3c(F)c(Cl)ccc3[nH]2)CC1 | –
2 | 20 nM | CN1CCN(C(=O)c2cc3cccc(F)c3[nH]2)CC1 | –
3 | 25.1 nM | CN1CCN(C(=O)c2cc3cc(O)ccc3[nH]2)CC1 | –
4 | 251 nM | CN1CCN(C(=O)c2cc3cc(Cl)ccc3o2)CC1 | –
5 | 20 nM | O=C(c1cc2cc(Cl)cc(F)c2[nH]1)N1CCNCC1 | –
6 | 15.8 nM | CN1CCN(C(=O)c2cc3cccc(N)c3[nH]2)CC1 | –
7 | 12600 nM | CC(=O)c1ccc2[nH]c(C(=O)N3CCN(C)CC3)cc2c1 | –
8 | 2000 nM | CN1CCN(C(=O)c2cc3cccnc3[nH]2)CC1 | –
9 | 79.4 nM | CN1CCN(C(=O)c2cc3cc([N+](=O)[O-])ccc3[nH]2)CC1 | –
10 | 5010 nM | CC(=O)c1cccc2[nH]c(C(=O)N3CCN(C)CC3)cc12 | –
11 | 316 nM | CN1CCN(C(=O)c2cc3c(N)cccc3[nH]2)CC1 | –
12 | 10 nM | O=C(c1cc2cc(Cl)ccc2[nH]1)N1CC(N2CCCC2)C1 | –
13 | 3980 nM | CN1CCN(C(=O)c2cc3ncccc3[nH]2)CC1 | –
14 | 31.6 nM | CN1CCN(C(=O)c2cc3c(F)cccc3[nH]2)CC1 | –
15 | 5010 nM | CN1CCCN(C(=O)c2cc3cccc(C(F)(F)F)c3[nH]2)CC1 | –
16 | 1000 nM | COc1cccc2[nH]c(C(=O)N3CCN(C)CC3)cc12 | –
17 | 158 nM | CN1CCN(C(=O)c2cc3ccc(Cl)cc3[nH]2)CC1 | –
18 | 39.8 nM | CN1CCCN(C(=O)c2cc3cc(Cl)ccc3[nH]2)CC1 | –
19 | 398 nM | CN1CCCN(C(=O)c2cc3ccccc3[nH]2)CC1 | –
20 | 6.31 nM | Cc1cc(Cl)cc2cc(C(=O)N3CCN(C)CC3)[nH]c12 | solubility [1]: 57 µg/mL (≈ 195 µM); half-life [2]: > 45 min; half-life [3]: 2 min
21 | 31.6 nM | Cc1cc(Cl)cc2cc(C(=O)N3CC(N4CCCC4)C3)[nH]c12 | solubility [1]: 10 µg/mL (≈ 31.5 µM); half-life [2]: > 90 min; half-life [3]: 11 min
22 | 50.1 nM | Cc1ccc2[nH]c(C(=O)N3CCN(C)CC3)cc2c1 | –
23 | 2000 nM | CN1CCN(C(=O)c2cc3ccc([N+](=O)[O-])cc3[nH]2)CC1 | –

Row | Ki (Histamine H4 receptor) | Structure (SMILES) | further results
24 | 2510 nM | CN1CCN(C(=O)c2cc3ccccc3s2)CC1 | –
25 | 12.6 nM | O=C(c1cc2cc(Cl)ccc2[nH]1)N1CCNCC1 | –
26 | 15.8 nM | O=C(c1cc2cc(Cl)cc(F)c2[nH]1)N1CC(N2CCCC2)C1 | –
27 | 2000 nM | CN1CCN(C(=O)c2cc3ccncc3[nH]2)CC1 | –
28 | 794 nM | CN1CCN(C(=O)c2cc3c([N+](=O)[O-])cccc3[nH]2)CC1 | –
29 | 100 nM | CNC1CN(C(=O)c2cc3cc(Cl)cc(F)c3[nH]2)C1 | –
30 | 79.4 nM | CN1CCN(C(=O)c2cc3ccc(N)cc3[nH]2)CC1 | –
31 | 39.8 nM | Cc1cccc2cc(C(=O)N3CCNCC3)[nH]c12 | –
32 | 398 nM | CNC1CN(C(=O)c2cc3cccc(C)c3[nH]2)C1 | –
33 | 631 nM | CN[C@@H]1CCN(C(=O)c2cc3cccc(C)c3[nH]2)C1 | –
34 | 251 nM | CN[C@@H]1CCN(C(=O)c2cc3cc(Cl)cc(F)c3[nH]2)C1 | –
35 | 1580 nM | Cc1cccc2cc(C(=O)N3CCCN(C)CC3)[nH]c12 | –
36 | 251 nM | CN1CCCN(C(=O)c2cc3c(F)cccc3[nH]2)CC1 | –
37 | 12.6 nM | Cc1cc(Cl)cc2cc(C(=O)N3CCNCC3)[nH]c12 | solubility [1]: 65 µg/mL (≈ 234 µM); half-life [2]: > 90 min; half-life [3]: 16 min
38 | 251 nM | CN[C@@H]1CCN(C(=O)c2cc3cc(Cl)cc(C)c3[nH]2)C1 | solubility [1]: 59 µg/mL (≈ 202 µM); half-life [2]: > 90 min; half-life [3]: 27 min
39 | 6.31 nM | CN1CCN(C(=O)c2cc3c(Cl)c(Cl)ccc3[nH]2)CC1 | –
40 | 501 nM | CN[C@@H]1CCN(C(=O)c2cc3cccc(F)c3[nH]2)C1 | –
41 | 100 nM | O=C(c1cc2cccc(F)c2[nH]1)N1CCNCC1 | –
42 | 6310 nM | CN1CCN(C(=O)c2cc3cnccc3[nH]2)CC1 | –
43 | 79.4 nM | Cc1cccc2cc(C(=O)N3CC(N4CCCC4)C3)[nH]c12 | –
44 | 15800 nM | COc1cccc2cc(C(=O)N3CCCN(C)CC3)[nH]c12 | –
45 | 63.1 nM | O=C(c1cc2cc(Cl)ccc2[nH]1)N1CCCNCC1 | –
46 | 12.6 nM | Cc1cccc2cc(C(=O)N3CCN(C)CC3)[nH]c12 | –

Row | Ki (Histamine H4 receptor) | Structure (SMILES) | further results
47 | 158 nM | CN1CCN(C(=O)c2cc3c(O)cccc3[nH]2)CC1 | –
48 | 25.1 nM | CN1CCN(C(=O)c2cc3ccc(O)cc3[nH]2)CC1 | –
49 | 398 nM | CNC1CN(C(=O)c2cc3cccc(F)c3[nH]2)C1 | –
50 | 794 nM | CN1CCN(C(=O)c2cc3cccc([N+](=O)[O-])c3[nH]2)CC1 | –
51 | 6.31 nM | CN1CCN(C(=O)c2cc3cc(Cl)cc(F)c3[nH]2)CC1 | –
52 | 39.8 nM | O=C(c1cc2cccc(F)c2[nH]1)N1CC(N2CCCC2)C1 | –
53 | 31.6 nM | CN1CCCN(C(=O)c2cc3c(F)c(Cl)ccc3[nH]2)CC1 | –
54 | 398 nM | CN1CCN(C(=O)c2cc3cc(Cl)cc([N+](=O)[O-])c3[nH]2)CC1 | –
55 | 15.8 nM | CN1CCN(C(=O)c2cc3cc(F)ccc3[nH]2)CC1 | –
56 | 200 nM | CNC1CN(C(=O)c2cc3cc(Cl)cc(C)c3[nH]2)C1 | solubility [1]: 51 µg/mL (≈ 184 µM); half-life [2]: > 90 min; half-life [3]: 26 min
57 | 31.6 nM | CN1CCN(C(=O)c2cc3c(Cl)cccc3[nH]2)CC1 | –
58 | 1000 nM | COc1ccc2[nH]c(C(=O)N3CCN(C)CC3)cc2c1 | –
59 | 1000 nM | CN1CCN(C(=O)c2cc3cccc(C(F)(F)F)c3[nH]2)CC1 | –
60 | 398 nM | CN1CCCN(C(=O)c2cc3cccc(F)c3[nH]2)CC1 | –
61 | 20 nM | CN1CCN(C(=O)c2cc3cccc(Cl)c3[nH]2)CC1 | –
62 | 15800 nM | COc1ccc2cc(C(=O)N3CCN(C)CC3)[nH]c2c1 | –
63 | 79.4 nM | CN1CCN(C(=O)c2cc3c(F)ccc(F)c3[nH]2)CC1 | –
64 | 2510 nM | COc1cccc2cc(C(=O)N3CCN(C)CC3)[nH]c12 | –
65 | 63.1 nM | CN1CCCN(C(=O)c2cc3cc(Cl)cc(F)c3[nH]2)CC1 | –
66 | 5.01 nM | CN1CCN(C(=O)c2cc3cc(Cl)cc(N)c3[nH]2)CC1 | solubility [1]: 67 µg/mL (≈ 229 µM); half-life [2]: 66 min; half-life [3]: 14 min
67 | 39.8 nM | Cc1ccc(F)c2cc(C(=O)N3CCN(C)CC3)[nH]c12 | –
